Compound activity as filed in PubChem BioAssay.
AI-2 QS modul: Vibrio harveyi AI-2 quorum sensing modulators, primary screen, JMH597 strain, luminescence/OD600 ratio | activity change, % at 7.5 µM | 0.4% of 300,000 active | Vibrio harveyi JMH597 AI-2 luminescence/OD600 ratio, 9 h; stronger effect = lower value; strain lacks LuxN and CqsS sensors; 0 = neutral-control median; in the data active = activity change below about -75%, passing the limit was not always enough; inconclusive = no clear call, values can overlap the other calls;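 also: luminescence divided by OD600 gain over 9 h not by final OD600 alone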
PolyA inh: polyadenylation inhibitors in yeast reporter cells, primary screen, luminescence, S. cerevisiae; S. cerevisiae SKY197-pL101 polyadenylation reporter, beta-gal luminescence; efflux-impaired pdr1/pdr3 knockout yeast; score 100 = 6 SD above DMSO; activity score, % at 12 µM; 0.02% of 300,000 active; AID 1875, 2009;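 active = lowest replicate activity score at least 50, where 100 means six control SD above control mean; inconclusive = lowest score under 50 but half or more replicates reach 50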;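 also: yeast exposed to compound for 9 h at 30 °C; higher score means more reporter readthrough which indicates perturbed polyadenylation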
T cruzi inh: inhibitors of intracellular T. cruzi growth, primary screen, luminescence, NIH3T3 host cells. T. cruzi beta-gal in NIH3T3, 90 h. inhibition, % (test concentration not listed). 1.4% of 300,000 active. AID 1885, 2009;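 active = mean inhibition across valid replicates above about 55%, limit read from the data; inconclusive = mean below that limit but half or more replicates reach it; inactive = mean below it, under half of replicates reach it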;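 also: signal also drops with host cell toxicity which is not excluded here; 0% = plate median of DMSO wells and 100% = zero luminescence signal; higher percent means less beta-gal luminescence so fewer parasites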
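System – NIH/3T3 host cells with β-galactosidase reporter T. cruzi · Doses – single 50 nL compound addition per well in DMSO · Reagent – 5000 T. cruzi trypomastigotes/well · Medium – Low-serum DMEM with 2% FBS · Timing – ≥90 h infection period, 3 h prior cell attachment · Evaluation – parasite load inhibition, % · Technique – GalScreen luminescence, 60 min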
HDAC3 inhib: HDAC3 deacetylase inhibitors, primary screen, biochemical, fluorescence, cell-free homogeneous; Histone deacetylase 3 (Homo sapiens), O15379; recombinant HDAC3, fluorogenic peptide/trypsin coupled; inhibition, % at 8.3 µM; 0.15% of 320,000 active; AID 2718, 2010; in the data active = inhibition above about 26%, passing the limit was not always enough; inconclusive = no clear call, values can overlap the other calls
Target sequence (O15379 whole entry, looked up): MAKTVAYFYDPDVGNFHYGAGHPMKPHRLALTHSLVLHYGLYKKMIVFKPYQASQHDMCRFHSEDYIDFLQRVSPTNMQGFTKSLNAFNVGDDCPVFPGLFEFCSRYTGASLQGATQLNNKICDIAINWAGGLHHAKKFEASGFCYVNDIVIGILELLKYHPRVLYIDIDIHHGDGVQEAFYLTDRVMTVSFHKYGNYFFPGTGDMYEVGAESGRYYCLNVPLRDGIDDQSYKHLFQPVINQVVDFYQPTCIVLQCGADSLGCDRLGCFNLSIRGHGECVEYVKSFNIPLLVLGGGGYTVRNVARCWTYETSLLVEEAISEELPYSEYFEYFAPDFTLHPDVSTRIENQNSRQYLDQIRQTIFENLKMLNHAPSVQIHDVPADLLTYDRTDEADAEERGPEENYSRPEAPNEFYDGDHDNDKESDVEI
Efflux pump inh: inhibitors of Candida efflux pumps in yeast, primary screen, S. cerevisiae, Nile Red, multiplex; S. cerevisiae Candida pump triplex; inhibition, % at 10 µM; 0.44% of 330,000 active; AID 485275, 2010;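 active = plate passing quality check with inhibition over a set limit, or well fluorescence over plate mean plus 4 SD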;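 also: Nile Red retained in pooled yeast measured as flow cytometry median fluorescence; 0% = buffer negative control and 100% = Enniatin B positive control; higher means more Nile Red kept so more efflux inhibition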
Cmpd fluor yeast: flagged as fluorescent in efflux inhibitor counter-screen. 4% of 1,700 active. S. cerevisiae AD/pABC3, compound fluorescence, flow cytometry. AID 588517. shares compounds with Efflux pump inh. fluorescence ratio to DMSO, % at 10 µM;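 active = fluorescence ratio to DMSO above its plate's cutoff, the plate mean ratio plus 5 SD, cut at about 210% in these data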;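 also: unstained yeast with no Nile Red so the signal is compound autofluorescence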
CaMdr1 efflux inh: inhibitors of Candida albicans Mdr1 efflux, confirmation, flow cytometry, singleplex, Cherry Pick1 set; shares compounds with Efflux pump inh; S. cerevisiae AD/CaMDR1, Nile Red efflux; inhibition, % at 10 µM; 1% of 1,700 active; AID 588518, 2011; in the data active = inhibition above about 26%;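 also: 0% = DMSO vehicle and 100% = reference inhibitor; higher means more Nile Red retained so more efflux inhibition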
CaCdr2 efflux inh: inhibitors of Candida albicans Cdr2 efflux pump, confirmation, S. cerevisiae AD/CaCDR2, flow cytometry, cherry pick 1, singleplex; shares compounds with Efflux pump inh; Nile Red retention; Nile Red retention ratio vs DMSO, % at 10 µM; AID 588520, 2011; 4% of 1,700 active; in the data active = Nile Red retention ratio vs DMSO above about 190%;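 also: higher ratio means more blocking of Cdr2 efflux of the dye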
Cdr1 pump inh: inhibitors of Candida albicans Cdr1 efflux pump, confirmation, S. cerevisiae AD/CaCDR1, flow cytometry, cherry pick 1, singleplex; 1% of 1,700 active; shares compounds with Efflux pump inh; Nile Red efflux; AID 588522, 2011; inhibition, % at 10 µM;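 active = inhibition above the screen-wide mean plus twice its standard deviation, cut at about 32% in these data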
Active calls of the source: *. An excerpt weighted towards active compounds, which were near 2.2% of everything screened.

O=C(Nc1c(F)cc(F)cc1F)c1cccn(Cc2ccccc2)c1=O was read as AI-2 QS modul 0.6, PolyA inh -6.6, T cruzi inh -5.6, HDAC3 inhib -8.2, Efflux pump inh 0.8*, Cmpd fluor yeast 102.2, CaMdr1 efflux inh -0.1, CaCdr2 efflux inh 100.1 and Cdr1 pump inh -0.1.
Screening COC(=O)C1=C(c2ccc(F)cc2F)C[C@@H]2CC[C@H]1N2C(=O)NCCOc1ccc(OC)cc1 returned HDAC3 inhib 4.2 and Efflux pump inh 0.5.
Clc1ccc(C(c2ccc(Cl)cc2)n2cc[n+](CC(OCc3ccc(Cl)cc3Cl)c3ccc(Cl)cc3Cl)c2)cc1 (stereo not given) was read as HDAC3 inhib -2.8, Efflux pump inh 90.4*, Cmpd fluor yeast 94.0, CaMdr1 efflux inh 0.1, CaCdr2 efflux inh active and Cdr1 pump inh -0.2.
For O=c1c2ccccc2[se]n1-c1ccccc1 the results were AI-2 QS modul inconclusive, PolyA inh -6.2, T cruzi inh -25.6, Efflux pump inh 4.0*, Cmpd fluor yeast 96.2, CaMdr1 efflux inh 0.6, CaCdr2 efflux inh 107.2 and Cdr1 pump inh -0.1.
COC(=O)C1=C(c2cc3ccccc3o2)C[C@@H]2CC[C@H]1N2C(=O)NC(C)C was read as AI-2 QS modul 0.4, PolyA inh 5.3, T cruzi inh 6.7, HDAC3 inhib 1.2 and Efflux pump inh 0.0.
`CCC(C)N1C(=O)/C(=C\c2cc3c4c(c2)CCCN4CCC3)C(=O)NC1=S` (stereo not given) gave AI-2 QS modul 4.9, PolyA inh -11.1, T cruzi inh -13.7, HDAC3 inhib 1.4, Efflux pump inh 0.7*, Cmpd fluor yeast 118.0, CaMdr1 efflux inh -0.2, CaCdr2 efflux inh 114.4 and Cdr1 pump inh 0.2.
For O=c1c2ccccc2nc(-c2ccccc2)n1-c1ccccc1 the results were AI-2 QS modul 14.5, PolyA inh 3.7, T cruzi inh -12.2, HDAC3 inhib -1.0 and Efflux pump inh -0.1.
`CC(=NCc1cccnc1)c1c(O)n(-c2ccccc2C)c(=O)[nH]c1=O` gave AI-2 QS modul -1.3, PolyA inh 26.5, T cruzi inh -18.8, HDAC3 inhib 2.7, Efflux pump inh 1.8*, Cmpd fluor yeast 103.0, CaMdr1 efflux inh 0.2, CaCdr2 efflux inh 133.0 and Cdr1 pump inh -0.1.
`CCC(C)N1C(=O)/C(=C\c2ccc(N3CCCCCC3)cc2)C(=O)NC1=S` (stereo not given) gave AI-2 QS modul 1.1, PolyA inh 1.6, T cruzi inh -5.1, HDAC3 inhib 1.6 and Efflux pump inh 0.4.
`CCC(=NCc1cccnc1)c1c(O)n(-c2ccccc2C)c(=O)[nH]c1=O` gave AI-2 QS modul 21.9, PolyA inh 3.2, HDAC3 inhib -1.1 and Efflux pump inh -0.1.
